The source made the active and inactive calls. The rule behind the calls is not given here.
Experiments:
[1] = test system: HSC-4; assay: Cytotoxicity against human HSC4 cells after 48 hrs; format: functional; settings: HSC-4, 48 h
[2] = test system: UACC-62; assay: Growth inhibition of human UACC62 cells at 10 uM; format: functional, cell-based
Method in brief: (§1)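 Human tumor cell line panel (59 lines across leukemia, melanoma, non-small cell lung, colon, CNS, ovarian, renal, prostate, breast) treated at a single 10 uM concentration; growth inhibition recorded per line.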

[3] = Cytotoxicity against human HPLF cells after 48 hrs; format: cell-based
[4] = test system: U-251; assay: Growth inhibition of human U251 cells at 10 uM; format: functional, cell-based; method in brief: as §1
[5] = test system: CCRF-CEM; assay: Growth inhibition of human CCRF-CEM cells at 10 uM; format: functional, cell-based; method in brief: as §1
[6] = test system: M14; assay: Growth inhibition of human M14 cells at 10 uM; format: functional, cell-based; method in brief: as §1
[7] = test system: MDA-MB-435; assay: Growth inhibition of human MDA-MB-435 cells at 10 uM; format: functional, cell-based; method in brief: as §1
[8] = Growth inhibition of human Molt4/C8 cells after 3 days; format: functional, cell-based; settings: MOLT-4, 72 h
Method in brief: (§2)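 Human CEM and Molt 4/C8 T-lymphocytes were grown for three days with or without serial dilutions of the compound. IC50 is the concentration that inhibits cell growth by 50%.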

[9] = test system: PC-3; assay: Growth inhibition of human PC3 cells at 10 uM; format: functional, cell-based; method in brief: as §1
[10] = test system: NCI-H460; assay: Growth inhibition of human NCI-H460 cells at 10 uM; format: functional, cell-based; method in brief: as §1
[11] = test system: OVCAR-4; assay: Growth inhibition of human OVCAR4 cells at 10 uM; format: functional, cell-based; method in brief: as §1
[12] = test system: HSC-2; assay: Cytotoxicity against human HSC2 cells after 48 hrs; format: functional; settings: HSC-2, 48 h
[13] = test system: NCI-H23; assay: Growth inhibition of human NCI-H23 cells at 10 uM; format: functional, cell-based; method in brief: as §1
[14] = test system: T47D; assay: Growth inhibition of human T47D cells at 10 uM; format: functional, cell-based; method in brief: as §1
[15] = test system: HCT-116; assay: Growth inhibition of human HCT116 cells at 10 uM; format: functional, cell-based; method in brief: as §1
[16] = test system: HL-60; assay: Cytotoxicity against human HL60 cells after 48 hrs; format: functional; settings: HL-60, 48 h
[17] = test system: Hs-578T; assay: Growth inhibition of human Hs 578T cells at 10 uM; format: functional, cell-based; method in brief: as §1
[18] = test system: NCI/ADR-RES; assay: Growth inhibition of human NCI/ADR-RES cells at 10 uM; format: functional, cell-based; method in brief: as §1
[19] = test system: SW-620; assay: Growth inhibition of human SW620 cells at 10 uM; format: functional, cell-based; method in brief: as §1
[20] = test system: LOX IMVI; assay: Growth inhibition of human LOXIMVI cells at 10 uM; format: functional, cell-based; method in brief: as §1
[21] = molecular target: T1, ATP-dependent translocase ABCB1 (Homo sapiens, UniProt P08183); assay: Reversal of P-glycoprotein-mediated multidrug resistance in human MDR1 gene transfected mouse L5178Y cells assessed as fluorescence activity ratio at 200 uM by rhodamine 123 accumulation assay; format: cell-based
T1 sequence (P08183 whole entry): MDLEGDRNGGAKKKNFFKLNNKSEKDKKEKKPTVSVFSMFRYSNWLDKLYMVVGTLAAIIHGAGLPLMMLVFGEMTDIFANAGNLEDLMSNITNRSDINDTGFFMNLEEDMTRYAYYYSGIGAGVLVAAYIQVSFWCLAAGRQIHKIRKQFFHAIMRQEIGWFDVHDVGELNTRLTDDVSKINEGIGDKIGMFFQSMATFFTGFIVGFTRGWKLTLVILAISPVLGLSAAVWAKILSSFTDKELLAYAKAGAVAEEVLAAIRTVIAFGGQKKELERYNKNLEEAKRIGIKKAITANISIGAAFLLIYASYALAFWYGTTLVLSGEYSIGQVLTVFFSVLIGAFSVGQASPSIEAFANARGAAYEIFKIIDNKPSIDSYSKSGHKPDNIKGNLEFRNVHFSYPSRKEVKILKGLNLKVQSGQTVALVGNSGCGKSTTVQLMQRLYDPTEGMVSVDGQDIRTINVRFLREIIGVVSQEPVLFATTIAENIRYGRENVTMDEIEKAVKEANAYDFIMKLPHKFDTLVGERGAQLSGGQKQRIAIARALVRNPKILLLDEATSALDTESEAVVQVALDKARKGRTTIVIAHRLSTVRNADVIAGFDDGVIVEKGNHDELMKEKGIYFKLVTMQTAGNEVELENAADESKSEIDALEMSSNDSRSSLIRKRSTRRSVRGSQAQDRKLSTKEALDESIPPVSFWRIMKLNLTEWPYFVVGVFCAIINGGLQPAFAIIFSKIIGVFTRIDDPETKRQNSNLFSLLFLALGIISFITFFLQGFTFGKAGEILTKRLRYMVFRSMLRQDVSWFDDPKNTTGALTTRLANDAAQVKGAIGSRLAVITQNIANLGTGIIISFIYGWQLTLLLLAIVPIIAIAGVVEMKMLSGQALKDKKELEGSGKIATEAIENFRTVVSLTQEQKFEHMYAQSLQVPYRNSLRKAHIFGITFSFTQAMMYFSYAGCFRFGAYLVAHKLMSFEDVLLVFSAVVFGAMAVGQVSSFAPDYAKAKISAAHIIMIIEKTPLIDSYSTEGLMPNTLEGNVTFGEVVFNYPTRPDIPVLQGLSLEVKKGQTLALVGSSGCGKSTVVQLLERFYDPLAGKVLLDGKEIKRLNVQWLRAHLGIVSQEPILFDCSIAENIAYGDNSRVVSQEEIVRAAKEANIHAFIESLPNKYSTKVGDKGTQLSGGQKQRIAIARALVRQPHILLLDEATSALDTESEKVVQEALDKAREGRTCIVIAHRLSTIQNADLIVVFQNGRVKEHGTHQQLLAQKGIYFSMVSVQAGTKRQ
Method in brief: (§3)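 Murine L-5178Y lymphoma cells transfected with human MDR1 gene (P-gp-overexpressing), alongside parental cells, treated or untreated with compound; rhodamine 123 accumulation measured by fluorescence; FAR = ratio of fluorescence intensity in treated versus untreated cells, values above 1 taken as MDR reversal.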

[22] = test system: A549; assay: Growth inhibition of human A549 cells at 10 uM; format: functional, cell-based; method in brief: as §1
[23] = test system: SF-295; assay: Growth inhibition of human SF295 cells at 10 uM; format: functional, cell-based; method in brief: as §1
[24] = Cytotoxicity against human HGF cells after 48 hrs; format: cell-based
[25] = test system: EKVX; assay: Growth inhibition of human EKVX cells at 10 uM; format: functional, cell-based; method in brief: as §1
[26] = test system: A498; assay: Growth inhibition of human A498 cells at 10 uM; format: functional, cell-based; method in brief: as §1
[27] = test system: K562; assay: Growth inhibition of human K562 cells at 10 uM; format: functional, cell-based; method in brief: as §1
[28] = test system: RXF 393; assay: Growth inhibition of human RXF393 cells at 10 uM; format: functional, cell-based; method in brief: as §1
[29] = test system: HCT-15; assay: Growth inhibition of human HCT15 cells at 10 uM; format: functional, cell-based; method in brief: as §1
[30] = test system: SNB-75; assay: Growth inhibition of human SNB75 cells at 10 uM; format: functional, cell-based; method in brief: as §1
[31] = test system: OVCAR-3; assay: Growth inhibition of human OVCAR-3 cells at 10 uM; format: functional, cell-based; method in brief: as §1
[32] = test system: IGROV-1; assay: Growth inhibition of human IGROV1 cells at 10 uM; format: functional, cell-based; method in brief: as §1
[33] = Cytotoxicity against human HPC cells after 48 hrs; format: cell-based
[34] = test system: NCI-H522; assay: Growth inhibition of human NCI-H522 cells at 10 uM; format: functional, cell-based; method in brief: as §1
[35] = test system: MDA-MB-468; assay: Growth inhibition of human MDA-MB-468 cells at 10 uM; format: functional, cell-based; method in brief: as §1
[36] = test system: HOP-92; assay: Growth inhibition of human HOP92 cells at 10 uM; format: functional, cell-based; method in brief: as §1
[37] = test system: RPMI8266; assay: Growth inhibition of human […] cells at 10 uM; format: functional, cell-based; method in brief: as §1
[38] = test system: MCF7; assay: Growth inhibition of human MCF7 cells at 10 uM; format: functional, cell-based; method in brief: as §1
[39] = test system: UO-31; assay: Growth inhibition of human UO31 cells at 10 uM; format: functional, cell-based; method in brief: as §1
[40] = molecular target: T1, ATP-dependent translocase ABCB1; assay: Reversal of P-glycoprotein-mediated multidrug resistance in human MDR1 gene transfected mouse L5178Y cells assessed as fluorescence activity ratio at 20 uM by rhodamine 123 accumulation assay; format: cell-based; method in brief: as §3
[41] = test system: CAKI-1; assay: Growth inhibition of human Caki1 cells at 10 uM; format: functional, cell-based; method in brief: as §1
[42] = test system: HSC-3; assay: Cytotoxicity against human HSC3 cells after 48 hrs; format: functional; settings: HSC-3, 48 h
[43] = test system: HCC 2998; assay: Growth inhibition of human HCC2998 cells at 10 uM; format: functional, cell-based; method in brief: as §1
[44] = test system: HL-60; assay: Growth inhibition of human HL60 cells at 10 uM; format: functional, cell-based; method in brief: as §1
[45] = test system: OVCAR-8; assay: Growth inhibition of human OVCAR8 cells at 10 uM; format: functional, cell-based; method in brief: as §1
[46] = test system: DU-145; assay: Growth inhibition of human DU145 cells at 10 uM; format: functional, cell-based; method in brief: as §1
[47] = test system: CCRF-CEM; assay: Growth inhibition of human CEM cells after 3 days; format: functional, cell-based; settings: 72 h; method in brief: as §2

In the case of `Cc1c(C(=O)/C=C/c2ccc(F)cc2)[n+]([O-])c2ccccc2[n+]1[O-]`, the CC50 [1] is reported as 8.1 µM, the “growth inhibition (GI)” value [2] is reported as “Active” and the CC50 at 48 h [3] is reported as 20 µM. For the same molecule, the “growth inhibition (GI)” value [4] was “Active”, the “growth inhibition (GI)” value [5] was “Active” and the “growth inhibition (GI)” value [6] was “Active”. For the same molecule, the “growth inhibition (GI)” value [7] was “Active”, the IC50 [8] was 6.4 µM and the “growth inhibition (GI)” value [9] was “Active”. The “growth inhibition (GI)” value [10] was “Active”, the “growth inhibition (GI)” value [11] was “Active” and the CC50 [12] was 6.2 µM. For the same molecule, the “growth inhibition (GI)” value [13] was “Active”, the “growth inhibition (GI)” value [14] was “Active” and the “growth inhibition (GI)” value [15] was “Active”. The CC50 [16] was 4.6 µM, the “growth inhibition (GI)” value [17] was “Active” and the “growth inhibition (GI)” value [18] was “Active”. For the same molecule, the “growth inhibition (GI)” value [19] was “Active”, the “growth inhibition (GI)” value [20] was “Active” and the Ratio [21] was 25.8. The “growth inhibition (GI)” value [22] was “Active”, the “growth inhibition (GI)” value [23] was “Active” and the CC50 at 48 h [24] was 31 µM. For the same molecule, the “growth inhibition (GI)” value [25] was “Active”, the “growth inhibition (GI)” value [26] was “Active” and the “growth inhibition (GI)” value [27] was “Active”. For the same molecule, the “growth inhibition (GI)” value [28] was “Active”, the “growth inhibition (GI)” value [29] was “Active” and the “growth inhibition (GI)” value [30] was “Active”. For the same molecule, the “growth inhibition (GI)” value [31] was “Active”, the “growth inhibition (GI)” value [32] was “Active” and the CC50 at 48 h [33] was 48 µM. The “growth inhibition (GI)” value [34] was “Active”, the “growth inhibition (GI)” value [35] was “Active” and the “growth inhibition (GI)” value [36] was “Active”. The “growth inhibition (GI)” value [37] was “Active”, the “growth inhibition (GI)” value [38] was “Active” and the “growth inhibition (GI)” value [39] was “Active”. For the same molecule, the Ratio [40] was 4.81, the “growth inhibition (GI)” value [41] was “Active” and the CC50 [42] was 7.7 µM. For the same molecule, the “growth inhibition (GI)” value [43] was “Active”, the “growth inhibition (GI)” value [44] was “Active” and the “growth inhibition (GI)” value [45] was “Active”. For the same molecule, the “growth inhibition (GI)” value [46] was “Active” and the IC50 [47] was 10 µM.
Work on `Cc1c(C(=O)/C=C/c2ccc(Br)cc2)[n+]([O-])c2ccccc2[n+]1[O-]` yielded a CC50 [1] of 36 µM, a CC50 at 48 h [3] of 26 µM and an IC50 [8] of 17.1 µM. For the same molecule, the CC50 [12] was 19 µM, the CC50 [16] was 23 µM and the Ratio [21] was 2.81. For the same molecule, the CC50 at 48 h [24] was 53 µM, the CC50 at 48 h [33] was 43 µM and the Ratio [40] was 2.03. For the same molecule, the CC50 [42] was 56 µM and the IC50 [47] was 11.6 µM.
Molecule `Cc1c(C(=O)/C=C/c2cccc([N+](=O)[O-])c2)[n+]([O-])c2ccccc2[n+]1[O-]` has a CC50 [1] of 54 µM, a CC50 at 48 h [3] of 18 µM and an IC50 [8] of 16.3 µM. For the same molecule, the CC50 [12] was 34 µM, the CC50 [16] was 62 µM and the Ratio [21] was 3.75. For the same molecule, the CC50 at 48 h [24] was 47 µM, the CC50 at 48 h [33] was 46 µM and the Ratio [40] was 1.89. It also gave a CC50 [42] of 122 µM and an IC50 [47] of 15.8 µM.
With `CC(=O)c1c(C)[n+]([O-])c2ccccc2[n+]1[O-]` [MEQUINDOX] the CC50 [1] was 134 µM, the CC50 at 48 h [3] was > 400 µM and the IC50 [8] was 44.6 µM. It also gave a CC50 [12] of 196 µM, a CC50 [16] of 26 µM and a Ratio [21] of 1.04. The CC50 at 48 h [24] was > 400 µM, the CC50 at 48 h [33] was 352 µM and the Ratio [40] was 1.06. For the same molecule, the CC50 [42] was 146 µM and the IC50 [47] was 87.4 µM.
`Cc1c(C(=O)/C=C/c2ccc3c(c2)OCO3)[n+]([O-])c2ccccc2[n+]1[O-]` gave a CC50 [1] of 28 µM, a CC50 at 48 h [3] of 72 µM and an IC50 [8] of 24.2 µM. The CC50 [12] was 23 µM, the CC50 [16] was 13 µM and the Ratio [21] was 3.67. For the same molecule, the CC50 at 48 h [24] was 75 µM, the CC50 at 48 h [33] was 79 µM and the Ratio [40] was 1.58. The CC50 [42] was 25 µM and the IC50 [47] was 28.1 µM.
Work on `Cc1c(C(=O)/C=C/c2ccc([N+](=O)[O-])cc2)[n+]([O-])c2ccccc2[n+]1[O-]` yielded a CC50 [1] of 73 µM, a CC50 at 48 h [3] of 91 µM and an IC50 [8] of 261 µM. The CC50 [12] was 55 µM, the CC50 [16] was 262 µM and the Ratio [21] was 2.25. For the same molecule, the CC50 at 48 h [24] was 57 µM, the CC50 at 48 h [33] was > 400 µM and the Ratio [40] was 1.28. The CC50 [42] was > 400 µM and the IC50 [47] was 164 µM.

From ChEMBL document CHEMBL1137767, “2-(3-Aryl-2-propenoyl)-3-methylquinoxaline-1,4-dioxides: a novel cluster of tumor-specific cytotoxins which reverse multidrug resistance” (Bioorg Med Chem, 2009)
